Measurements from ChEMBL document CHEMBL4725473, “A Chemical Probe for the Methyl Transferase PRMT5 with a Novel Binding Mode” (ACS Med Chem Lett, 2020).
Blank lines part the entries; values can stand above or below the compound they belong to. The source made the active and inactive calls. The rule behind the calls is not given here.

Assays:
[1] = target: Protein arginine N-methyltransferase 5 (Homo sapiens, UniProt O14744); experiment: Inhibition of PRMT5 in human A549 cells assessed as reduction in arginine dimethylation of SmD1/3 after 48 hrs by Hoechst Stain/ CellMask Deep Red Stain based immunohistochemistry method; format: cell-based
Outline: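 A549 cells treated with compound for 48 h (2 days). Symmetric arginine dimethylation of SmD1/3 measured by immunofluorescence microscopy as the nuclear/cytoplasmic intensity ratio, normalized to DMSO control. Concentration–response curves; mean ± SE of at least three replicates (n ≥ 3).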

PRMT5/MEP50 complex [2] = target: T1, PRMT5/MEP50 complex (Homo sapiens, UniProt O14744); experiment: (§1) Inhibition of full-length human N-terminal FLAG-tagged PRMT5/full length N-terminal His6-tagged MEP50 (unknown origin) expressed in baculovirus infected Sf9 insect cells assessed as reduction of S-adenosyl-L-homocysteine formation using human recombinant histone H2A (1 to 130 residues) and S-adenosyl-L-methionine as substrate after 60 mins by rapidfire mass spectrometry analysis
Outline: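 PRMT5–MEP50 complex at 5.0 nM in assay; recombinant human histone H2A as substrate. Read-out is the decrease in SAM→SAH conversion, measured by RapidFire high-throughput mass spectrometry. IC50 reported as mean of n ≥ 2.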

[3] = target: T2, PRMT5/MEP50 complex (Homo sapiens) (UniProt O14744+Q9BQA1); experiment: as §1, with “Competitive inhibition” for “Inhibition”, “using varying concentrations of” for “using”, “80” for “60”
[4] = target: T2, PRMT5/MEP50 complex (Homo sapiens); experiment: as §1, with “Non-competitive inhibition” for “Inhibition”, “and varying concentrations of” for “and”, “80” for “60”
PRMT5/MEP50 complex [5] = target: T1, PRMT5/MEP50 complex; experiment: Binding affinity to N-terminal FLAG-tagged human PRMT5 (1 to 637 residues)/N-terminal thrombin His-tagged MEP50 (2 to 342 residues) expressed in baculovirus infected Sf21 cells by streptavidin coated sensor chip based surface plasmon resonance analysis
[6] = target: Histone-lysine N-methyltransferase SUV39H1 (Homo sapiens) (UniProt O43463); experiment: Inhibition of recombinant human N-terminal fusion protein tagged and C-terminal His-tagged SUV39H1 (44 to 412 residues) expressed in Escherichia coli using nucleosome as substrate at 10 uM by radiometric HotSpot assay relative to control
Outline: (§2)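 Selectivity panel of 21 purified recombinant human arginine and lysine methyltransferases. Compound tested at a single 10 μM concentration; percent inhibition of each enzyme reported.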

[7] = target: Histone-lysine N-methyltransferase SETD1B (Homo sapiens) (UniProt Q9UPS6); experiment: Inhibition of recombinant human N- terminal GST-tagged SET1B (1629 to 1923 residues) expressed in Escherichia coli using core histone as substrate at 10 uM by radiometric HotSpot assay relative to control; outline: as §2
[8] = target: Histone-lysine N-methyltransferase SETD2 (Homo sapiens) (UniProt Q9BYW2); experiment: Inhibition of recombinant human N-terminal GST-tagged SETD2 (1433 to 1711 residues) expressed in Escherichia coli using nucleosome as substrate at 10 uM by radiometric HotSpot assay relative to control; outline: as §2
[9] = target: N-lysine methyltransferase SMYD2 (Homo sapiens) (UniProt Q9NRG4); experiment: Inhibition of recombinant human N-terminal His-tagged SMYD2 (2 to 433 residues) expressed in Escherichia coli using histone H4 as substrate at 10 uM by radiometric HotSpot assay relative to control; outline: as §2
[10] = target: Protein arginine N-methyltransferase 3 (Homo sapiens) (UniProt O60678); experiment: Inhibition of recombinant human His-tagged PRMT3 (2 to end residues) expressed in Escherichia coli using histone H4 as substrate at 10 uM by radiometric HotSpot assay relative to control; outline: as §2
Homo sapiens [11] = species on record: Homo sapiens; experiment: Inhibition of recombinant human N-terminal His-tagged EZH2 (2 to 746)/human recombinant AEBP2 (2 to 517)/human recombinant EED (2 to 441)/human recombinant RbAp48 (2 to 425)/human recombinant SUZ12 (2 to 739) expressed in baculovirus infected insect cells using core histone as substrate at 10 uM by radiometric HotSpot assay relative to control; outline: as §2
[12] = target: N-lysine methyltransferase KMT5A (Homo sapiens) (UniProt Q9NQR1); experiment: Inhibition of recombinant human GST-tagged SETD8 (195 to 352 residues) expressed in Escherichia coli using nucleosome as substrate at 10 uM by radiometric HotSpot assay relative to control; outline: as §2
[13] = target: Histone-lysine N-methyltransferase SUV39H2 (Homo sapiens) (UniProt Q9H5I1); experiment: Inhibition of recombinant human C-terminal His-tagged SUV39H2 (48 to 410 residues) expressed in Escherichia coli using nucleosome as substrate at 10 uM by radiometric HotSpot assay relative to control; outline: as §2
[14] = target: Protein arginine N-methyltransferase 7 (Homo sapiens) (UniProt Q9NVM4); experiment: Inhibition of recombinant human N-terminal His-tagged full length PRMT7 (2 to 692 residues) expressed in baculovirus system using GST-GAR as substrate at 10 uM by radiometric HotSpot assay relative to control; outline: as §2
[15] = target: Protein arginine N-methyltransferase 6 (Homo sapiens) (UniProt Q96LA8); experiment: Inhibition of recombinant human His-tagged PRMT6 (2 to end residues) expressed in Escherichia coli using histone H3 as substrate at 10 uM by radiometric HotSpot assay relative to control; outline: as §2
[16] = target: T2, PRMT5/MEP50 complex (Homo sapiens); experiment: Inhibition of recombinat human N-terminal Flag-tagged PRMT5 (2 to 637 residues)/ N-terminal His-tagged MEP50 (2 to 342 residues) (unknown origin) expressed in baculovirus infected Sf9 cells using recombinant human histone H2A (1 to 130 residues) as substrate at 10 uM by radiometric HotSpot assay relative to control; outline: as §2
Homo sapiens [17] = species on record: Homo sapiens; experiment: Inhibition of recombinant human N-terminal His-tagged MLL1 (3745 to 3969 residues)/human WDR5 (22 to 334)/human RbBP5 (1 to 538)/human Ash2L (2 to 534)/human DPY30 (1 to 99) expressed in Escherichia coli using nucleosome as substrate at 10 uM by radiometric HotSpot assay relative to control; outline: as §2
[18] = target: Histone-lysine N-methyltransferase, H3 lysine-36 specific (Homo sapiens) (UniProt Q96L73); experiment: Inhibition of N-terminal His-tagged recombinant human NSD1 (1538 to 2696 residues) expressed in baculovirus infected insect cells using nucleosome as substrate at expressed in 10 uM by radiometric HotSpot assay relative to control; outline: as §2
[19] = target: Protein arginine N-methyltransferase 8 (Homo sapiens) (UniProt Q9NR22); experiment: Inhibition of recombinant human N-terminal and C-terminal His-tagged PRMT8 (61 to 394 residues) expressed in Escherichia coli using histone H4 as substrate at 10 uM by radiometric HotSpot assay relative to control; outline: as §2
[20] = target: Histone-lysine N-methyltransferase KMT5B (Homo sapiens) (UniProt Q4FZB7); experiment: Inhibition of recombinant human N-terminal GST-tagged SUV420H1 (2 to 393 residues ) expressed in baculovirus infected Sf9 cells using core histone as substrate at 10 uM by radiometric HotSpot assay relative to control; outline: as §2
[21] = target: Histone-lysine N-methyltransferase 2D (Homo sapiens) (UniProt O14686); experiment: Inhibition of recombinant human N- terminal His-tagged MLL2 (5319 to 5537 residues) expressed in Escherichia coli using core histone as substrate at 10 uM by radiometric HotSpot assay relative to control; outline: as §2
[22] = target: Histone-arginine methyltransferase CARM1 (Homo sapiens) (UniProt Q86X55); experiment: Inhibition of recombinant human FLAG-tagged PRMT4 (2 to end residues) expressed in FreeStyle HEK293-F cells using histone H3 as substrate at 10 uM by radiometric HotSpot assay relative to control; outline: as §2
[23] = target: Histone-lysine N-methyltransferase, H3 lysine-79 specific (Homo sapiens) (UniProt Q8TEK3); experiment: Inhibition of recombinant human N-terminal GST-tagged DOT1L (1 to 416 residues) expressed in Escherichia coli using nucleosome as substrate at 10 uM by radiometric HotSpot assay relative to control; outline: as §2
[24] = target: Histone-lysine N-methyltransferase EHMT2 (Homo sapiens) (UniProt Q96KQ7); experiment: Inhibition of N-terminal GST-fused recombinant human EHMT2 (786 to 1210 residues) expressed in Escherichia coli using histone H3 (1 to 21) as substrate at 10 uM by radiometric HotSpot assay relative to control; outline: as §2
[25] = target: Protein arginine N-methyltransferase 1 (Homo sapiens) (UniProt Q99873); experiment: Inhibition of recombinant human GST-tagged PRMT1 (2 to end residues) expressed in Escherichia coli using histone H4 as substrate at 10 uM by radiometric HotSpot assay relative to control; outline: as §2
[26] = target: Histone-lysine N-methyltransferase SETD7 (Homo sapiens) (UniProt Q8WTS6); experiment: Inhibition of recombinant human full length C-terminal His-tagged SETD7 expressed in Escherichia coli using core histone as substrate at 10 uM by radiometric HotSpot assay relative to control; outline: as §2
[27] = target: Histone-lysine N-methyltransferase PRDM9 (Homo sapiens) (UniProt Q9NQV7); experiment: Inhibition of recombinant human N-terminal GST-tagged PRDM9 (2 to 414 residues) expressed in baculovirus infected Sf9 cells using histone H3 as substrate at 10 uM by radiometric HotSpot assay relative to control; outline: as §2
A549 = experiment: Cytotoxicity against human A549 cells assessed as cell viability up to 10 uM incubated for 48 hrs by Hoechst staining based fluorescence microscopic analysis; conditions: a549, 48 h

T1 sequence (O14744 whole entry, the tested form may be a part): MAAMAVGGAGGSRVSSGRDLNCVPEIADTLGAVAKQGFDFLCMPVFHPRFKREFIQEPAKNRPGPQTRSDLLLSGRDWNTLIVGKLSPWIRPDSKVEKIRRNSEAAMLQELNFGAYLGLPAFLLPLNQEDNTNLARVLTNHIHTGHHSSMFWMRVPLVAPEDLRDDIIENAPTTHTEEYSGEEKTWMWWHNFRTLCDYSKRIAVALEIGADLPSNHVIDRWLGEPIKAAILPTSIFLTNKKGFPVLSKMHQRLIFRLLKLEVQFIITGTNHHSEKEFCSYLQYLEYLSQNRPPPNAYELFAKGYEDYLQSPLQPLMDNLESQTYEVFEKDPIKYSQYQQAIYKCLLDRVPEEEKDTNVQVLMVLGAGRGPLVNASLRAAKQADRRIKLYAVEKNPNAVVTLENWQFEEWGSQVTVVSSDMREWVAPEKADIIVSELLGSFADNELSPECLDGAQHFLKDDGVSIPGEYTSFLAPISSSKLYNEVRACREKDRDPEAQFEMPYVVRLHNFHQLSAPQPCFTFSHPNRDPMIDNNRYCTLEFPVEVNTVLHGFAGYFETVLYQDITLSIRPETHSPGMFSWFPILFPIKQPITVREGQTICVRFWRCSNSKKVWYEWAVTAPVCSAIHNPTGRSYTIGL
T1 sequence (Q9BQA1 whole entry, further chain, the tested form may be a part): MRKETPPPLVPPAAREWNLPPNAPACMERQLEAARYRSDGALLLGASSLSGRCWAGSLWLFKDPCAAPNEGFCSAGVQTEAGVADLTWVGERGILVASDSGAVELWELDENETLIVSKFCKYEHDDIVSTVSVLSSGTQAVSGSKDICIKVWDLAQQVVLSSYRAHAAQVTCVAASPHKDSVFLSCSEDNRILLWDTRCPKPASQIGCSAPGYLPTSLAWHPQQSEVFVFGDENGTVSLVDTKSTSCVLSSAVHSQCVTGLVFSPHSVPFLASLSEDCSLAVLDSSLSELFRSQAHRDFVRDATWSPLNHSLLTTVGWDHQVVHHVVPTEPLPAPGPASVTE
Chain of Protein arginine N-methyltransferase 5 (O14744 whole entry): as the sequence (O14744 whole entry, the tested form may be a part) above
Chain of Histone-lysine N-methyltransferase, H3 lysine-79 specific (Homo sapiens) (Q8TEK3 whole entry, looked up, the tested form may be a part): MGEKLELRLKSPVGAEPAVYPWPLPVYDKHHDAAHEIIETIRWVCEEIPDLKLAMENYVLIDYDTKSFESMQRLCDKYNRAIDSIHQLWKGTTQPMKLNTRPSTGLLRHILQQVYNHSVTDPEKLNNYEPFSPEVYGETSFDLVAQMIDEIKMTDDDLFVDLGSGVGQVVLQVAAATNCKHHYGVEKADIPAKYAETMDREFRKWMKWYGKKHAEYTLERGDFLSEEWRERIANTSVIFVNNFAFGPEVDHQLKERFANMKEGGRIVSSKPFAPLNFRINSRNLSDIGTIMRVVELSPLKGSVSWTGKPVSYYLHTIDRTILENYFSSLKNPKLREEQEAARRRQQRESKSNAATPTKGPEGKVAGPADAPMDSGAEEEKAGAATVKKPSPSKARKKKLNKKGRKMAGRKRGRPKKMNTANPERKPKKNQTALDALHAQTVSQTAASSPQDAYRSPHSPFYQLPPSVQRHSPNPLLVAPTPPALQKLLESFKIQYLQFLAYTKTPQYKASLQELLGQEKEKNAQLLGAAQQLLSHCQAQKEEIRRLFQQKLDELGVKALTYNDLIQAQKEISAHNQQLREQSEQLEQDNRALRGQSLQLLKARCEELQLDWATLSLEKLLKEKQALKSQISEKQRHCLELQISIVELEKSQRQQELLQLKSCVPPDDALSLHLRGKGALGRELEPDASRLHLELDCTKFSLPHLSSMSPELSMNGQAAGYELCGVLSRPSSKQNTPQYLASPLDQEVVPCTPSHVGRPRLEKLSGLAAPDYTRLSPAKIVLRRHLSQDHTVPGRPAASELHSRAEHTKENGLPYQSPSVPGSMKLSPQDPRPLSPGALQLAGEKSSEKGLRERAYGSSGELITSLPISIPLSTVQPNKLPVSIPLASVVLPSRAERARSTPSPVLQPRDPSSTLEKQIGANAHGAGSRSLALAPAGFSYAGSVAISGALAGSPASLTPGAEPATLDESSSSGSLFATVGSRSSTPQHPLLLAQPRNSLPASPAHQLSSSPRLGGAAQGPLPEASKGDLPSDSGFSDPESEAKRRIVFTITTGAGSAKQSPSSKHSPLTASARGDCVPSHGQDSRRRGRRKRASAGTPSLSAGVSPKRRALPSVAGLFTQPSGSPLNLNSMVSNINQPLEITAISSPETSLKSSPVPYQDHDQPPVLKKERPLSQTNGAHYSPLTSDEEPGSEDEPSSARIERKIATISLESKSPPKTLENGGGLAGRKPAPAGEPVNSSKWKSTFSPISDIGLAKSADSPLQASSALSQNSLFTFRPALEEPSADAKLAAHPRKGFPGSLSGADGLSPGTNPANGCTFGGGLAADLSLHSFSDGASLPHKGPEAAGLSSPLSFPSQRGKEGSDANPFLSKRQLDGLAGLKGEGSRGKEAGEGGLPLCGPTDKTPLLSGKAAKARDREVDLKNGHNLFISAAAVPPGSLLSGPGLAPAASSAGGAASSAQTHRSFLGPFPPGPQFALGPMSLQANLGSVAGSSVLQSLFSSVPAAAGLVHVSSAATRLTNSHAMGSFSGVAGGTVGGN
Chain of Histone-lysine N-methyltransferase EHMT2 (Homo sapiens) (Q96KQ7 whole entry, the tested form may be a part): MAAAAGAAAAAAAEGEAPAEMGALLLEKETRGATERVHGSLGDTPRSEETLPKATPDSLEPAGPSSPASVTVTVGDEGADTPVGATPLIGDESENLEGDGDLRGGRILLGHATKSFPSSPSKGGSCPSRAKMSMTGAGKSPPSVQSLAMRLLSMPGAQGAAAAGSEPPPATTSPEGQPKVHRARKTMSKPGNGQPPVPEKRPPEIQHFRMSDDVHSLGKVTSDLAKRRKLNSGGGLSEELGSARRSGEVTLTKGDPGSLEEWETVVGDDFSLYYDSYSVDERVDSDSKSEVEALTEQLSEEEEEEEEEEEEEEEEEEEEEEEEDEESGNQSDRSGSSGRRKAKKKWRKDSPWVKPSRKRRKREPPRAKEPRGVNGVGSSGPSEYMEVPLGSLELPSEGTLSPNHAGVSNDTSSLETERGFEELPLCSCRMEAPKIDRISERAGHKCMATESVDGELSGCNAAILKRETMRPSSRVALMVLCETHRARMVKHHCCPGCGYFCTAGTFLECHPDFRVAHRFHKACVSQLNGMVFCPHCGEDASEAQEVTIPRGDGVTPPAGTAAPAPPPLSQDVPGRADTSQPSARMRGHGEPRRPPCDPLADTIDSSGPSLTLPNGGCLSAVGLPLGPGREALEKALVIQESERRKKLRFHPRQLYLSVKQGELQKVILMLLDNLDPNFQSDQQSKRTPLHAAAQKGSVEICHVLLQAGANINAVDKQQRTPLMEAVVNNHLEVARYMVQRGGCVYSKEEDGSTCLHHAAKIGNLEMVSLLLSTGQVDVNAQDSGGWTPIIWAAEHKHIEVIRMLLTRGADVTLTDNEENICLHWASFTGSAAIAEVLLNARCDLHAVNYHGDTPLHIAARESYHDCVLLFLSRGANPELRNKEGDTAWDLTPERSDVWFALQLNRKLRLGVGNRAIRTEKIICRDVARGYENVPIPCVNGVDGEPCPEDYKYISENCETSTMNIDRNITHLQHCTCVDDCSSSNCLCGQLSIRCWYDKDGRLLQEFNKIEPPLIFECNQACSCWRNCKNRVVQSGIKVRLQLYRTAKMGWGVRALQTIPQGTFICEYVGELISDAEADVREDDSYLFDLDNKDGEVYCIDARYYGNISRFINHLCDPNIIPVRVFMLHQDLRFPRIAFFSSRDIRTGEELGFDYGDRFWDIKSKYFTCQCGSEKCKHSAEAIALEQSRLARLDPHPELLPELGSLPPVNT
Chain of Protein arginine N-methyltransferase 3 (Homo sapiens) (O60678 2-531 limits assumed): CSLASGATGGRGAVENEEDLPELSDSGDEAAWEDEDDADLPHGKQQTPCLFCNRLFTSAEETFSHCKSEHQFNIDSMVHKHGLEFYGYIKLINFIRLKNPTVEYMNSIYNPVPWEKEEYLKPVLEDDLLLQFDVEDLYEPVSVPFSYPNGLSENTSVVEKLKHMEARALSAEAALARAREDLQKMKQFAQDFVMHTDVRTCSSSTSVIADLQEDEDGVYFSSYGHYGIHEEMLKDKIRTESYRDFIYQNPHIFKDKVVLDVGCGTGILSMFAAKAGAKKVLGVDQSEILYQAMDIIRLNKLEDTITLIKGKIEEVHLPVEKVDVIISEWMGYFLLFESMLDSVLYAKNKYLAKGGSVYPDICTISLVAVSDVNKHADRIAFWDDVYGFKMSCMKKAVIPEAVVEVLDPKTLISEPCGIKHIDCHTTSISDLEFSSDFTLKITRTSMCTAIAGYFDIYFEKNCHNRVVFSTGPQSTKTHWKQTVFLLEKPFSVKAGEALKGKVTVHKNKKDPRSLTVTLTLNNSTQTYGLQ

SMILES: CC(=O)N1CCC2(CCCN2C[C@H]2O[C@@H](n3cnc4c(N)ncnc43)[C@H](O)[C@@H]2O)CC1
- IC50 (PRMT5/MEP50 complex [2]): > 10 µM

SMILES: Nc1ncnc2c1ncn2[C@@H]1O[C@H](CN2CCCC23CCNC3)[C@@H](O)[C@H]1O (stereo in doubt; 3b)
- IC50 (PRMT5/MEP50 complex [2]): 2.7 µM

SMILES: Nc1ncnc2c1ccn2[C@@H]1O[C@H](CN2CCCC23CCNCC3)[C@@H](O)[C@H]1O
- inhibition [3]: Active
- IC50 [1]: 0.058 µM
- IC50 (PRMT5/MEP50 complex [2]): 0.0095 µM
- inhibition [4]: Active

SMILES: Nc1ncnc2c1ncn2[C@@H]1O[C@H](CN2CCCC23CCNC3)[C@@H](O)[C@H]1O (stereo in doubt; 3a)
- IC50 (PRMT5/MEP50 complex [2]): 3.3 µM

SMILES: Nc1ncnc2c1ncn2[C@@H]1O[C@H](CN2CCCC23CCCCC3)[C@@H](O)[C@H]1O
- IC50 (PRMT5/MEP50 complex [2]): > 10 µM

SMILES: CN1CCC2(CCCN2C[C@H]2O[C@@H](n3ccc4c(N)ncnc43)[C@H](O)[C@@H]2O)CC1
- inhibition [3]: Active
- Kd (PRMT5/MEP50 complex [5]): 0.0076 µM
- inhibition [6]: < 25%
- inhibition [7]: < 25%
- inhibition [8]: < 25%
- inhibition [9]: < 25%
- IC50 [1]: 0.2 µM
- IC50 (PRMT5/MEP50 complex [2]): 0.048 µM
- inhibition [10]: < 25%
- inhibition (Homo sapiens [11]): < 25%
- inhibition [4]: Active
- inhibition [12]: < 25%
- inhibition [13]: < 25%
- inhibition [14]: < 25%
- inhibition [15]: < 25%
- inhibition [16]: > 90%
- inhibition (Homo sapiens [17]): < 25%
- inhibition [18]: < 25%
- inhibition [19]: < 25%
- inhibition [20]: < 25%
- inhibition [21]: < 25%
- inhibition [22]: < 25%
- inhibition [23]: < 25%
- inhibition [24]: < 25%
- inhibition [25]: < 25%
- inhibition [26]: < 25%
- inhibition [27]: < 25%

SMILES: Nc1ncnc2c1ncn2[C@@H]1O[C@H](CN2CCC23CCNCC3)[C@@H](O)[C@H]1O
- IC50 (PRMT5/MEP50 complex [2]): 0.37 µM

SMILES: Nc1ncnc2c1ncn2[C@@H]1O[C@H](CN2CCCC23CCNCC3)[C@@H](O)[C@H]1O
- Activity (A549): Non-Toxic
- IC50 [1]: 2.3 µM
- IC50 (PRMT5/MEP50 complex [2]): 0.052 µM

SMILES: Nc1ncnc2c1ncn2[C@@H]1O[C@H](CN2CCC3(CCNCC3)C2)[C@@H](O)[C@H]1O
- IC50 (PRMT5/MEP50 complex [2]): 5.4 µM

Now from value to compound:

- IC50 [1]: 2.4 µM
- IC50 (PRMT5/MEP50 complex [2]): 0.083 µM
SMILES: NCC[C@@H]1CCCN1C[C@H]1O[C@@H](n2cnc3c(N)ncnc32)[C@H](O)[C@@H]1O

- IC50 [1]: > 10 µM
- IC50 (PRMT5/MEP50 complex [2]): 76 µM
SMILES: Nc1ncnc2c1ncn2[C@@H]1O[C@H](CN2CCCC2)[C@@H](O)[C@H]1O

- IC50 (PRMT5/MEP50 complex [2]): > 10 µM
SMILES: Nc1ncnc2c1ncn2[C@@H]1O[C@H](CN2CCC(N)CC2)[C@@H](O)[C@H]1O

- IC50 (PRMT5/MEP50 complex [2]): 0.34 µM
SMILES: NCC[C@H]1CCCN1C[C@H]1O[C@@H](n2cnc3c(N)ncnc32)[C@H](O)[C@@H]1O

- IC50 (PRMT5/MEP50 complex [2]): > 10 µM
SMILES: Nc1ncnc2c1ncn2[C@@H]1O[C@H](CN2CCC3(CCNCC3)CC2)[C@@H](O)[C@H]1O

- IC50 (PRMT5/MEP50 complex [2]): 0.53 µM
SMILES: Nc1ncnc2c1ncn2[C@@H]1O[C@H](CN2CCCC3(CNC3)C2)[C@@H](O)[C@H]1O

- IC50 (PRMT5/MEP50 complex [2]): 5.1 µM
SMILES: Nc1ncnc2c1ncn2[C@@H]1O[C@H](CN2CCC23CNC3)[C@@H](O)[C@H]1O

- IC50 (PRMT5/MEP50 complex [2]): 0.74 µM
SMILES: Nc1ncnc2c1ncn2[C@@H]1O[C@H](CN2CCCC23CNC3)[C@@H](O)[C@H]1O

- IC50 (PRMT5/MEP50 complex [2]): > 10 µM
SMILES: Nc1ncnc2c1ncn2[C@@H]1O[C@H](CN2CCC3(CCNC3)CC2)[C@@H](O)[C@H]1O
